Where a name gives a salt, the structure may show the parent alone.
What was measured:
in vitro [1] = conditions: human
in vitro [2] = conditions: human; remark: listed apart in the source
JC polyomavirus [3] = test: Antiviral activity against JC polyomavirus M1/SVEdelta infected in human SVG-A cells assessed as inhibition of viral replication after 3 days; conditions: 72 h
JC polyomavirus [4] = test: Antiviral activity against JC polyomavirus Mad4 infected in human SVG-A cells assessed as inhibition of viral replication after 3 days; type: functional, cell-based; conditions: 72 h
Summary of the method: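 SVG-A cells (2,000/well) in MEM with 2% heat-inactivated FBS and 4 mM L-glutamine were exposed to JCV(Mad4) plus compound over a concentration range for 60 min at 37°C. Drug-containing medium was then added. Cells were fixed, then stained for VP1 (PAb597) and DAPI and imaged. Infection rate was % VP1+/DAPI+ cells; inhibition was scaled to infected and uninfected controls. EC50 came from a sigmoid fit, n = 5.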

JC polyomavirus [5] = test: Antiviral activity against JC polyomavirus Mad1 infected in human PHFG cells assessed as inhibition of viral replication after 7 to 10 days
[6] = Lipophilicity, log P of the compound; type: physicochemical; conditions: octanol/water
JC polyomavirus [7] = test: microbe, parasite or virus in culture; type: functional, cell-based; conditions: M1/SVEdelta, SVG-A, 72 h
Plasma = test: Drug concentration in human plasma; type: ADME, cell-free; conditions: read-out: Drug uptake
[8] = SVG-A cells infected with JC polyomavirus M1/SVEdelta

Row | Compound | CC50 (in vitro [1]; SVG-A cells) [µM] | selectivity ratio (in vitro [2]; [8]) | EC50 (JC polyomavirus [7]) [µM] | concentration (Plasma) [µM] | further results
1 | CC(C)c1ccc2c(c1)CC[C@H]1[C@](C)(C(N)=O)CCC[C@]21C [DEHYDROABIETAMIDE] | > 40 | > 2 |  |  | 
2 | OC(c1cc(C(F)(F)F)nc2c(C(F)(F)F)cccc12)C1CCCCN1 (configuration not stated) [MEFLOQUINE] |  |  | 4 | 6 | IC50 (JC polyomavirus [3]): 4 µM; IC50 (JC polyomavirus [4]): 4 µM; IC50 (JC polyomavirus [5]): 5 µM; logP [6]: 2.47; CC50 (in vitro [1]; svg-a): 16.1 µM; selectivity ratio (in vitro [2]; svg-a): > 2; IC50 (JC polyomavirus [7]): 3.9 µM
3 | Cc1nccc2c1[nH]c1ccccc12 [HARMAN] | > 40 | > 2 | 14.4 |  | 
4 | COc1ccc([C@@H]2Sc3ccccc3N(CCN(C)C)C(=O)[C@@H]2OC(C)=O)cc1 [DILTIAZEM HYDROCHLORIDE] | > 40 |  | 8.5 | 0.5 | 
5 | O=C(O)c1ccccc1Nc1cccc(C(F)(F)F)c1 [FLUFENAMIC ACID] |  | > 3 | 11 |  | 
6 | Cc1c(Nc2ncccc2C(=O)O)cccc1C(F)(F)F [FLUNIXIN MEGLUMINE] | > 40 | > 2 | 14.5 |  | 
7 | COc1cc(C)c(C(=O)Oc2cc(C)c(C(=O)O)c(O)c2C)c(OC)c1C [DIFFRACTAIC ACID] | > 40 | > 2 | 14.4 |  | 
8 | Clc1ccc(COC(Cn2ccnc2)c2ccc(Cl)cc2Cl)c(Cl)c1 (configuration not stated) [MICONAZOLE NITRATE] |  |  |  |  | CC50 (in vitro [1]; svg-a): 22.9 µM
9 | CC1=C(/C=C/C(C)=C/C=C/C(C)=C\C(=O)O)C(C)(C)CCC1 [ISOTRETINOIN] | > 40 |  | 4.4 | 24 | selectivity ratio (in vitro [2]; svg-a): > 2
10 | O[C@H](c1cc(C(F)(F)F)nc2c(C(F)(F)F)cccc12)[C@@H]1CCCCN1 (racemic) [(R,S)-MEFLOQUINE] |  |  | 2.7 |  | 
11 | O=c1c2ccccc2oc2ccccc12 [XANTHONE] | > 40 | > 2 | 16.8 |  | 
12 | CCC(=O)Nc1ccc(Cl)c(Cl)c1 [PROPANIL] | > 40 | > 2 | 7.8 |  | 
13 | Cc1c(Cl)cccc1Nc1ccccc1C(=O)O [TOLFENAMIC ACID] |  | > 3 | 15 |  | 
14 | O[C@@H](c1cc(C(F)(F)F)nc2c(C(F)(F)F)cccc12)[C@H]1CCCCN1 [(S,R)-MEFLOQUINE] |  |  | 4.5 |  | 
15 | CC(=O)O[C@H]1C[C@@]2(C)[C@@H](C[C@@H](O)[C@H]3[C@@]4(C)CC[C@@H](O)[C@@H](C)[C@@H]4CC[C@@]32C)/C1=C(\CCC=C(C)C)C(=O)O [FUSIDIC ACID] | > 40 | > 2 | 8.6 | 19 | 
16 | O=C(O)Cc1ccccc1Nc1c(Cl)cccc1Cl [DICLOFENAC SODIUM] | 30.5 | > 2 | 8.3 | 8 | 
17 | Cc1cccc(Nc2ccccc2C(=O)O)c1C [MEFENAMIC ACID] | > 40 | > 2 | 10.9 | 40 | 

Source: ChEMBL document CHEMBL1649190, “Identification and characterization of mefloquine efficacy against JC virus in vitro” (Antimicrob Agents Chemother, 2009)
